Screening data (PubChem)
An excerpt weighted towards active compounds, which were near 3.5% of everything screened.
RGS4 block: RGS4 inhibitors, primary screen, cell-based, HEK293 M3R inducible RGS4, calcium flux | 0.45% of 310,000 active | Regulator of G-protein signaling 4 (Homo sapiens), P49798 | Fluo-4 calcium flux; active compounds read high; triggered by carbachol at its EC20 | B-score at 10 µM | AID 463165, 2010;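 active = B-score, a plate-corrected calcium signal, over three deviations above library mean, with baseline fluorescence within five deviations of library mean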;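 note: RGS4 expression induced by doxycycline in cells with stable M3 receptor; B-score is computed from the integrated fluorescence ratio over baseline after carbachol; higher B-score means a larger calcium signal and so more RGS4 inhibition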
Target sequence (P49798 whole entry, looked up): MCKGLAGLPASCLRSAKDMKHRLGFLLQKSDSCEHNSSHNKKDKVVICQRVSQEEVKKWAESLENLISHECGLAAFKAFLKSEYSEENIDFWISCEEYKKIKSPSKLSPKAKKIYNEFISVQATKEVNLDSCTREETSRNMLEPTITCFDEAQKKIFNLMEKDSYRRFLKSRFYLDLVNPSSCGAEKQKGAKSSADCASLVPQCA
MrgX1 antagonist: antagonists of human MrgX1 receptor, primary screen, HEK293 cells, Fluo-4 calcium flux. BAM8-22 antagonism; active compounds read low. B-score at 10 µM. 1.3% of 310,000 active. AID 588676, 2011;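 active = calcium-response B-score plate-corrected more than 3 library SD below zero, starting fluorescence within 5 deviations, no agonist response on first addition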;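 note: peak minus trough fluorescence over baseline after final BAM8-22 challenge near maximal dose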
Target sequence (Q96LB2 whole entry, looked up): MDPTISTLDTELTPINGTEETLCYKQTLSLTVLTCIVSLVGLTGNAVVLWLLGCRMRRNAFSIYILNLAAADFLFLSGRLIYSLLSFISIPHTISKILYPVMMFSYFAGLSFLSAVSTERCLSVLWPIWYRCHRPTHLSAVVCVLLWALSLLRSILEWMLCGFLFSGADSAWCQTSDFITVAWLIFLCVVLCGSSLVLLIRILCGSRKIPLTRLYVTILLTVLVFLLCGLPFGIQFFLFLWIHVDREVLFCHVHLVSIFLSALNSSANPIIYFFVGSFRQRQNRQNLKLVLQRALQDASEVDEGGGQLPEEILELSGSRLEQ
MrgX1 agonist: agonists of human MrgX1 receptor, primary screen, HEK293 cells, Fluo-4 calcium flux; Mas-related G-protein coupled receptor member X1 (Homo sapiens), Q96LB2; Fluo-4 calcium fluorescence, agonist mode; active compounds read high; B-score at 10 µM; 0.44% of 310,000 active; AID 588627, 2011;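 active = calcium response B-score plate-corrected fluorescence ratio at least 3 library SD, with starting fluorescence B-score inside 5 SD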
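Material: MrgX1-expressing HEK293 cells; input: 15,000 cells per well; doses: test compound given as first of three sequential additions; schedule: overnight plating before 1 h dye loading; technique: Fluo-4 NW calcium-flux fluorescence, kinetic read; evaluation: baseline-normalised fluorescence change ratio, B-scored; control set: plate-wise positive and negative controls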
RGS4 act: RGS4 potentiators or activators, primary screen, cell-based, HEK293 M3R inducible RGS4, calcium flux; carbachol calcium flux Fluo4; active compounds read low; 0.92% of 310,000 active; B-score at 10 µM;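 active = B-score of the integrated calcium signal more than 4 SD below the library mean, with starting fluorescence not abnormally high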;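 note: negative B-score means reduced calcium response which marks RGS4 activation or potentiation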
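Reagent: ECmax carbachol challenge; Test system: M3R-expressing HEK293 line, RGS4 induced by doxycycline; Schedule: overnight RGS4 induction, 30 min dye load 37 °C, 20 min compound RT; Detection: calcium dye Fluo4 fluorescence; Read-out: Agonist-evoked peak-minus-minimum fluorescence over baseline, integrated ratio, B score.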
MrgX1 PAM: positive allosteric modulators of MrgX1, primary screen, HEK293 cells, Fluo-4 calcium flux; AID 588675, 2011; B-score at 10 µM; 0.63% of 310,000 active; Mas-related G-protein coupled receptor member X1 (Homo sapiens), Q96LB2; FDSS; active compounds read high;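 active = plate-corrected calcium response at least 3 library SD above typical, normal starting fluorescence, not activating the receptor alone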;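 note: compound read alongside a low EC10 to EC30 dose of BAM8-22 agonist; peak minus trough fluorescence over baseline measured at the second addition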
A number is an active result; 0 = inactive; - = no result given.

SMILES	RGS4 block	MrgX1 antagonist	MrgX1 agonist	RGS4 act	MrgX1 PAM
O=C(COC(=O)c1n[nH]c2ccccc12)c1cccc(Br)c1	0	-5.45	0	0	0
c1ccc(CNc2ccccn2)cc1	0	0	0	0	0
CCN(CC)c1ccc(/C=C2\C(=N)N3N=C(CC(=O)N4CCOCC4)SC3=NC2=O)cc1	0	0	28	0	0
Cc1ccc(OCCn2ccnc2)c([N+](=O)[O-])c1	0	0	0	0	10.7
C/C(Cl)=C/CSc1nn2c(=O)c3ccccc3nc2s1	0	0	0	0	7.8
O=C(N/N=C/C(Br)=C/c1ccccc1)c1ccccc1F	0	0	0	0	7.04
CN1C(=O)C2(c3ccccc31)C1CCCC=C1C(C#N)=C(N)C2(C#N)C#N (stereo unspecified)	-	0	0	-	6.7
Cc1ccc(C(=O)NCC2CCCN2S(=O)(=O)c2cccs2)cc1C (stereo unspecified)	0	0	0	0	0
CCN1CCSc2ccc(C(=O)NCc3ccc(OC(C)C)cc3)cc21	0	0	0	0	0
CC(OC(=O)CNC(=O)COc1ccccc1)C(=O)N(C)Cc1ccccc1 (stereo unspecified)	0	0	0	0	0
CC(=O)CC1(O)C(=O)Nc2ccccc21 (stereo unspecified)	0	0	0	0	0
CCOc1ccc(C(=O)NCCCN(CC)CC)cc1	0	-5.39	0	0	0
Cc1cccc(C(=O)NNC(=S)NC(=O)c2ccccc2)c1	0	0	186	0	0
Oc1ccc(CCc2n[nH]c(=S)n2-c2ccc(F)cc2)cc1	0	0	0	0	0
Cc1ccc(C2=C(c3ccc([N+](=O)[O-])cc3)C(=O)OC2)cc1C	0	0	0	0	0
CCN(CC)CCN(C)C(=O)CCc1nnc(-c2ccc(C)s2)o1	0	-6.6	0	0	0
CCc1ccc(OCC(=O)NNC(=S)NC(=O)C2CCCCC2)c(Br)c1	0	-8.94	0	0	0
COC(=O)Cc1c(C(=O)OC)nnn1-c1ccc(OC(F)(F)F)cc1	0	0	0	0	0
COc1ccc(CCNC(=O)c2cc3c(=O)n4ccccc4nc3n(C3CCCCC3)c2=N)cc1	0	0	0	-7.1	0
CN(C)CCNc1nc(-c2ccco2)c2c(c1C#N)CC(C)(C)OC2	0	0	0	0	0
Cc1nnc2ccc(-c3ccc(NS(=O)(=O)c4ccccc4F)cc3)nn12	0	0	0	0	0
Cc1ccc(N2CCN(S(=O)(=O)c3ccc4c(c3)NC(=O)C(C)C(=O)N4)CC2C)cc1 (stereo unspecified)	0	-7.6	0	0	0
CCC(=O)Nc1ccccc1C(=O)OCC(=O)c1ccccc1	0	0	0	0	0
CCN(CC)CCNC(=O)c1ccc(NC(=O)Cc2cccc3ccccc23)cc1	0	0	0	-7.52	0
CC1(C)Cc2noc(N)c2C(C)(C)N1O	0	-6.3	0	0	0
SMILES	RGS4 block	MrgX1 antagonist	MrgX1 agonist	RGS4 act	MrgX1 PAM
COc1cc2ncc(S(=O)(=O)c3ccccc3)c(N3CCCC(C)C3)c2cc1OC (stereo unspecified)	0	0	0	-7.3	0
CCOC(=O)CSc1ccc(C(=O)NCCCN2CCOCC2)cc1[N+](=O)[O-]	0	0	0	-8.2	0
Cc1ccc2sc(NNC(=O)c3cc(=O)c4ccccc4o3)nc2c1C	0	-8.7	0	0	0
C/C(=C/C#N)Nc1ccc(C)cc1	0	0	0	0	12
CCOc1ccc(-c2nn(-c3ccccc3)cc2/C=C2\SC(=S)N(C3CCS(=O)(=O)C3)C2=O)cc1 (stereo unspecified)	0	0	0	-8.3	0
CC(=O)N1CCC(C(=O)NC2CCCc3c2cnn3-c2cc(F)cc(F)c2)CC1 (stereo unspecified)	0	0	0	0	0
CCN(CC)c1ccc(S(=O)(=O)N2CCOCC2)cc1NC(=O)COC(=O)/C=C/c1ccc(C)o1	0	0	0	-9.59	0
O=C(/C=C/c1ccc([N+](=O)[O-])cc1)OCC(=O)N1c2ccccc2Sc2ccccc21	0	0	0	-8.25	0
Cc1cc(NS(=O)(=O)c2ccc(NC(=S)Nc3ccc(Cl)cc3C)cc2)no1	0	0	0	0	0
CCOC(=O)c1c(/N=C/c2ccc(OC)cc2O)sc2c1CCN(C)C2	0	-4.78	0	0	0
O=CN/N=C/c1c(O)ccc2ccccc12	0	-5	0	0	0
Cc1oc(-c2ccccc2F)nc1CS(=O)(=O)CC(=O)NCCN(C)C1CCCCC1	0	-5.72	0	0	0
O=C(O)C1CCN(c2nc(-c3ccccc3)nc3c2oc2ccccc23)CC1	0	0	0	0	0
Cc1ccc(CNC(=O)c2oc3ccc(S(=O)(=O)N4CCC5(CC4)OCCO5)cc3c2C)cc1	0	0	0	-8.4	0
CCOc1ccc(CCNC(=O)CSc2nc3ncc(Cl)cc3[nH]2)cc1OCC	0	0	0	0	0
O=C(COC(=O)Cc1ccc(Cl)cc1)Nc1ccc(OC(F)F)cc1	0	0	0	0	0
Cc1ccc(C)c(OCc2cc(C(=O)N3CCc4sccc4C3)no2)c1	0	0	0	0	0
CN1CCN(C2=Nc3cc(Cl)ccc3Nc3ccccc32)CC1	0	0	0	-7.5	0
CC(=O)Nc1ccc(/C=C2\CCc3ccccc3C2=O)cc1	0	0	0	0	0
C=CCn1c(SCc2nc3ccccc3c(=O)[nH]2)nc2scc(C3CC3)c2c1=O	0	0	0	0	0
CC1CC(CC(C)C(=O)NC(=S)Nc2ccc(S(N)(=O)=O)cc2)C(=O)O1 (stereo unspecified)	0	-6.5	0	0	0
O=C(CCNC(=O)c1ccccc1Cl)NCC(c1ccco1)N1CCCC1 (stereo unspecified)	0	0	0	0	0
COc1cc(CN2CCC(n3nccc3NC(=O)C3CC3)CC2)cc(OC)c1	0	0	0	0	0
COc1cccc(CSc2nnc(-c3ccncc3)n2N)c1	0	0	0	0	0
COc1cc(N2CCCC2)c(OC)cc1/C=C(/C#N)c1ccc(F)cc1	0	-4.93	0	0	0
CCOC(=O)C(C)CC(C)C(=O)N1CCOCCOCCN(C(=O)C(C)CC(C)C(=O)OCC)CCOCC1 (stereo unspecified)	0	0	0	0	0
CC1Cc2cc(S(=O)(=O)N3CCC(C(=O)NCc4ccco4)CC3)ccc2N1C(=O)C1CCC1 (stereo unspecified)	0	0	0	0	0
